Experimental findings from ChEMBL document CHEMBL1127290, “1-(2,5-Dimethoxy-4-(trifluoromethyl)phenyl)-2-aminopropane: a potent serotonin 5-HT2A/2C agonist” (J Med Chem, 1994) are described below.

pKi: −log10 of the molar value. Several values for one entry are separate records, joined by “and”; a condition that tells them apart may be missing. Equal entries are not always repeated.

The target of assay [1] is T1, 5-hydroxytryptamine receptor 1A (Rattus norvegicus, UniProt P19327).
T1 sequence (P19327 whole entry): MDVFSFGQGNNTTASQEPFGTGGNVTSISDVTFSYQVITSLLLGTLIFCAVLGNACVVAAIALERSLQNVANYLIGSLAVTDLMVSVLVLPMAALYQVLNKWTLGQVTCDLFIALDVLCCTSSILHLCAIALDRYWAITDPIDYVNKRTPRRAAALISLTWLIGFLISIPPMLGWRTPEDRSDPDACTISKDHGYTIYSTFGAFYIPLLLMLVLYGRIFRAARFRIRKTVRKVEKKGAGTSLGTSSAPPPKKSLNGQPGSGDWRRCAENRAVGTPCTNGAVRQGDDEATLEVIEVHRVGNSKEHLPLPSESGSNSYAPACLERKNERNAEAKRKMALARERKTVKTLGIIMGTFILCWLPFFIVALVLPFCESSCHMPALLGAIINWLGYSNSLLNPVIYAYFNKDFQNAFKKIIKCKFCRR
Kind of assay: Tested for the binding affinity against the site labelled by the 5-hydroxytryptamine 1A receptor agonist [3H]- 8-OH-DPAT. An outline of the steps:
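[3H]-8-OH-DPAT binding in rat brain homogenate (frontal cortex or hippocampus) in 50 mM Tris HCl pH 7.4 with EDTA, ascorbate and pargyline; 200–400 μg protein. 15 min at 37 °C, then GF/C filtration. Nonspecific binding defined by 10 μM 5-HT. Triplicates, scintillation counting.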

For assay [2], the target named is T2, Serotonin receptor 2a and 2c (5HT2A and 5HT2C) (Rattus norvegicus, UniProt P08909+P14842). Kind of assay: Tested for the binding affinity against the site labelled by the 5-hydroxytryptamine 2A receptor - 5-hydroxytryptamine 2C receptor antagonist [3H] ketanserin. Type of assay: protein assay. The gist of the method:
(§1)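 Rat frontal cortex homogenate in 50 mM Tris HCl pH 7.4 with 0.5 mM EDTA, 0.1% ascorbate, pargyline and 5.7 mM CaCl2; 200–400 μg protein. […] Nonspecific binding defined by 10 μM cinanserin. Triplicate determinations, scintillation counting.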

The target of assay [3] is T2, Serotonin receptor 2a and 2c (5HT2A and 5HT2C). Put plainly: Tested for the binding affinity against the site labelled by the 5-hydroxytryptamine 2A receptor - 5-hydroxytryptamine 2C receptor agonist [125I]- - (+/-)DOI. Type of assay: protein assay. An outline of the steps:
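Rat frontal cortex homogenate, pooled and preincubated twice at 37 °C. Buffer was 50 mM Tris HCl pH 7.4 with 0.5 mM EDTA, 0.1% ascorbate, pargyline and MgCl2; 200–400 μg protein. 0.1 nM [125I]DOI was competed by 8–10 test concentrations, 15 min at 37 °C, then GF/C filtration. Nonspecific binding defined by 10 μM cinanserin. Triplicates, gamma counting.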

The species entered for assay [4] is Rattus norvegicus. Kind of assay: Effective dose in rat. Type of assay: functional. An outline of the steps: (§2)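 Rats trained on a two-lever FR50 food-reinforced task to discriminate LSD tartrate (0.08 mg/kg, ip, 30 min pre-session) from saline. Test drugs were given ip in 0.9% saline, 1 mL/kg, 30 min before extinction test sessions ended at 50 presses; failure within 5 min was scored as disruption. Quantal %SDL per dose. ED50 with 95% CI by Litchfield–Wilcoxon log-probit, not calculated if ≥50% disrupted.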

Assay [5] has as its target T2, Serotonin receptor 2a and 2c (5HT2A and 5HT2C). Put plainly: Tested for the binding affinity against the site labelled by the 5-hydroxytryptamine 2A receptor - 5-hydroxytryptamine 2C receptor antagonist [3H]- ketanserin. Type of assay: protein assay. The gist of the method:
as §1

The species named for assay [6] is Rattus norvegicus. Kind of assay: The percentage of rats selecting the drug lever at each dose. In kind it is functional. The gist of the method: as §2

In the case of `COc1cc(C(F)(F)F)c(OC)cc1CCN`, the pKi in assay [1] was 5.47. Besides, the Ki in assay [2] was 74.5 nM; in assay [3], 1.1 nM. In assay [4], this molecule showed an ED50 of 0.82 µmol/kg.

For the molecule `COc1cc(CCN)c(OC)cc1I`, the Ki in assay [3] is 1.9 nM; in assay [5] it was 80.9 nM. In assay [4], this molecule had an ED50 of 1.04 µmol/kg.

Regarding `COc1cc(CC(C)N)c(OC)cc1I` (centres undefined), the ED50 in assay [4] turned out to be 0.97 µmol/kg. In addition, the SDL in assay [6] is 80% [middle of 4 runs].

On to `COc1cc(C(F)(F)F)c(OC)cc1CC(C)N` (centres undefined), for which the pKi in assay [1] is 5.65. Besides, the Ki in assay [3] stood at 1.5 nM; in assay [5], 33 nM. For the same molecule, the SDL in assay [6] was 62.5% and 80% and 100%.

On to `COc1cc(CC(C)N)c(OC)cc1Br` (centres undefined) [BROLAMFETAMINE], for which the ED50 in assay [4] was 1.12 µmol/kg.

A word on the pKi: it is the Ki on a negative log10 scale, so that one unit is a factor of ten. For orientation: Ki means the dissociation constant of the complex between target and ligand, obtained from inhibition or displacement. For orientation: ED50 means the dose that gives a 50% effect, or the effect in half of the subjects. Low readings indicate greater potency, high ones weaker potency.
